Assays:
[1] = Phase I 3+3 dose escalation of RO4929097 with RT and temozolomide: toxicity; format: in vivo, human
[2] = tested on: tumor blood perfusion and vascular permeability; experiment: DCE-perfusion MRI before and after 7 days of RO4929097; format: in vivo, human; conditions: after 7 days of RO4929097
Method in brief: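 Dynamic contrast-enhanced perfusion MRI in glioma patients before and after 7 days of daily test compound given before resection. Read-outs were relative fractional plasma volume (Vp) for blood perfusion and volume transfer coefficient between plasma and extravascular extracellular space (K^trans) for vascular permeability. Values given as mean±SEM; significance by unpaired Student's t-test.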

[3] = tested on: tumor cells proliferation (Ki-67); experiment: Ki-67 immunohistochemistry of matched pre- and post-treatment tumor tissue; format: in vivo, human
Method in brief: (§1)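 Tumor sections taken before and after 7 days of daily test compound were immunostained; the last dose was given 2–3 h before resection. NICD used an anti-NICD antibody. At least 1,000 cells counted per marker, with morphometry by image analysis. Ki-67 values were also grouped by patient survival (n=7). Mean±SEM; unpaired Student's t-tests.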

[4] = Plasma pharmacokinetics of RO4929097; format: in vivo, human; conditions: 10, 15, 20 mg, with temozolomide 75mg/m2
Method in brief: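 Daily test compound at 10, 15 or 20 mg, combined with temozolomide 75 mg/m² and 150 mg/m². Plasma levels measured by HPLC-MS/MS. […] Reported as mean ±SD.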

GSC-like CD133+ cells = experiment: Organotypic tumor explants: FACS analysis of CD133+ cells; format: cell-based, human; conditions: RO4929097 alone; n=5
[5] = tested on: NICD-expressing vascular structures; experiment: NICD/CD31 immunohistochemistry of tumor blood vessels; format: in vivo, human
glioblastoma explants [6] = experiment: Organotypic tumor explants: CellTiter Glo Luminescent Assay; format: cell-based, human; conditions: triple combination RT+temozolomide+RO4929097; n=5
glioblastoma explants [7] = experiment: Organotypic tumor explants: Ki-67 immunofluorescent staining; format: cell-based, human; conditions: RO4929097 1 µM, 10 days in vitro; n=4
Method in brief: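 Fresh tumor tissue from patients resected on study was grown as 3-D organotypic explants. Established explants were treated with the test compound alone. Proliferation was read by Ki-67 immunofluorescent staining and counting of Ki-67+ nuclei before and after treatment (n=4). Mean±SEM; unpaired Student's t-test.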

Hes1 = conditions: cited from earlier work
Notch pathway components = format: in vivo, human; conditions: enhancing tissue compared to areas of intact BBB, after 7 days
Method in brief: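 After 7 days of daily test compound (last dose 2–3 h pre-resection), tumor was sampled separately from contrast-enhancing and non-enhancing regions, defined by intraoperative MRI. Notch pathway transcripts were quantified by real-time PCR, normalized to 18S (n=6). Mean±SEM; unpaired Student's t-tests.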

[8] = tested on: Notch gene targets, angiogenesis and mesenchymal genes; experiment: RNA-Ampliseq gene expression profiling of matched and recurrent tumors; format: in vivo, human
Method in brief: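 RNA sequencing on FFPE tumor tissue. Samples were matched archival pre-treatment tissue and tissue resected after the initial 7 days of daily test compound. A further set was recurrent tumors resected at repeat surgery from patients kept on the test compound (with temozolomide) until the day of surgery (n=7).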

[9] = tested on: Notch intracellular domain (NICD); experiment: NICD immunohistochemistry of tumor cells in matched glioblastoma tissue; format: in vivo, human; conditions: after presurgical 7-day treatment; before 21.9 ± 5.4 %; n=6
Method in brief: as §1

[10] = format: in vivo, human
[11] = after RO4929097, survival cut-off 14 months
[12] = second surgery after prolonged course (mean 181 days)

## CC(C)(C(=O)NCC(F)(F)C(F)(F)F)C(=O)N[C@@H]1C(=O)Nc2ccccc2-c2ccccc21 [RO4929097]
[1]
  QTc prolongation: no significant QTc prolongation
  treatment-related deaths: no treatment-related deaths
[1]; daily
  recommended phase 2 dose (RP2D): 20 mg
[2]; baseline 0.05± 0.01
  mean K^trans after treatment: 0.03 ± 0.01 min⁻¹
[2]; baseline 9.34± 2.4, p<0.05, 8 patients
  mean Vp ratio after drug exposure: 3.92± 0.9
[3]; after 7 days of RO4929097, baseline 15.0 ± 2.3 %
  Ki-67, poor survival group: 20.4 ± 2.2%
[3]; after 7 days of RO4929097, baseline 37.3 ± 10.7 %
  Ki-67, favorable survival subgroup: 8.5 ± 3.2%
[3]; after 7 days of RO treatment, before 27.7 ± 7.3 %, n=7
  Ki-67 proliferation marker after treatment: 13.6 ± 3.1%
[4]
  mean Cmax and AUC24 for the initial dose: increased as the dose was escalated
GSC-like CD133+ cells
  proportion of CD133+ cells in explants: significant decrease
[5]; Pre vs Post vs PostPP
  microvascular density: no significant change
[5]; [11]
  NICD expression on vascular structures, better survival group: 22.5 ± 5.0%
  NICD expression on vascular structures, poor survival group: 43.8 ± 9.0%
[5]; at 7 days of RO4929097, Pre 67.6 ± 5.2 %, percent of total blood vessels
  NICD-expressing vascular structures (Post): 30.0 ± 9.0%
[5]; at recurrence after prolonged treatment, Pre 67.6 ± 5.2 %
  NICD-expressing vascular structures (PostPP): 24.2 ± 5.2%
Glioblastoma explants [6]
  decrease in tumor cell viability compared to control untreated explants: ~60%
Glioblastoma explants [7]
  proliferation (Ki-67 quantification) in explants: significant decrease in proliferation
Hes1
  concentration from which target genes (e.g. Hes1) are reduced dose-dependently: ≥ 0.1 µM
Notch pathway components
  Hes1 mRNA levels: remained unchanged
  mRNA of Notch receptors (Notch 2, 3 and 4): significant upregulation
  mRNA of downstream effector Hes5: suppression
Notch pathway components; n=6
  mRNA of DLL1, DLL3 and Jag2 ligands: significant downregulation
[8]; after presurgical 7-day RO4929097 treatment phase
  mesenchymal-associated genes C/EBPB and STAT3: downregulated
[8]; mostly recurrence group with prolonged therapy, not statistically significant
  expression of primary Notch gene targets Hes5, Hey1 and Hey2: trend towards downregulation
[8]; recurrent tumors under prolonged RO4929097 therapy
  angiogenesis markers PECAM (CD31), angiopoetins and VEGFA: upregulation
[9]
  NICD-positive tumor cells after treatment: 5.1 ± 1.3%
[10]; after 7 days of RO4929097, at surgery, disrupted BBB, mean ± SEM
  tumor drug level, enhancing tissue: 0.73 ± 0.13 µM
[10]; after 7 days of RO4929097, at surgery, intact BBB, mean ± SEM
  tumor drug level, non-enhancing tissue: 0.33 ± 0.04 µM
[10]; repeat surgery, prolonged RO4929097 use, single specimen
  drug level in non-enhancing tumor tissue, specimen M09: ~ 1.3 µM
[10]; [12]
  tumor drug concentration, enhancing areas: 0.77 ± 0.19 µM
  tumor drug concentration, non-enhancing areas: 0.71 ± 0.24 µM
[10]; tumor tissue, survival cut-off 14 months
  average tissue drug level, favorable survival group: 0.15 ± 0.03 µM
[10]; tumor tissue, survival cut-off 14 months, p=0.36 vs favorable
  average tissue drug level, poor survival group: 0.19 ± 0.05 µM

— PMC5050072 (Clinical cancer research : an official journal of the …, 2016)
